Assay results from ChEMBL document CHEMBL1629582, “Novel nucleotide human immunodeficiency virus reverse transcriptase inhibitor GS-9148 with a low nephrotoxic potential: characterization of renal transport and accumulation” (Antimicrob Agents Chemother, 2009).

Assays:
[1] = Drug uptake in human kidney cortex at 5 uM by liquid scintillation counting in presence of 500 uM of probenecid; type: ADME, tissue-based
[2] = Cytotoxicity against CHO cells after 120 hrs by Cell-Titer Glo assay; type: cell-based, Cricetulus griseus; details: chinese hamster
Outline: (§1)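 CHO cells carrying hOAT1 or empty vector were seeded in parallel at 3 × 10³/well. After 24 h, serial drug dilutions were added in triplicate and incubated 120 h. Viability was read by luminescence relative to untreated wells. CC50 was taken by nonlinear regression from two independent experiments, mean ± SD.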

[3] = molecular target: T1, Solute carrier family 22 member 6 (Homo sapiens, UniProt Q4U2R8); test: Activity of human OAT1 transfected in CHO cells measured per 10^6 cells; type: cell-based
T1 sequence (Q4U2R8 whole entry): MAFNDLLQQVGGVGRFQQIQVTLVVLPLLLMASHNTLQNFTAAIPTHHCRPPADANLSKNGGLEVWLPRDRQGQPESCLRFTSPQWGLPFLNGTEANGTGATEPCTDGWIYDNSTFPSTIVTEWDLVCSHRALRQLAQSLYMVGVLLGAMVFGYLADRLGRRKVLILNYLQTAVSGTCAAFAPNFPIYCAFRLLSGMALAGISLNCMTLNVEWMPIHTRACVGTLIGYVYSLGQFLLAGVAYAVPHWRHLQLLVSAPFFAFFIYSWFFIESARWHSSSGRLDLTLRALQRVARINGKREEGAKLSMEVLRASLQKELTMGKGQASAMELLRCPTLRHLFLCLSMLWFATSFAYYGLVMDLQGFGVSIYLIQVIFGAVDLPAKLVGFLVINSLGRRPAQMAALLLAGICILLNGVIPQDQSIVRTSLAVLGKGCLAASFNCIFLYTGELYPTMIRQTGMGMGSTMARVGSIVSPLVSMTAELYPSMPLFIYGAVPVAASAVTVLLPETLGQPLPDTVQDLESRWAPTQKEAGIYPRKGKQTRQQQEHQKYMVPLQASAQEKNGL
Outline: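 Radiolabelled substrate at various concentrations incubated 20 min at 37°C with CHO cells stably expressing hOAT1 in Waymouth buffer (pH 7.2). Cells washed in ice-cold PBS, lysed in 0.3% Triton X-100, uptake read by scintillation counting. Km and Vmax fitted by Michaelis-Menten. Two independent experiments in duplicate, mean ± SD.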

OAT1 = test: Cytotoxicity against CHO cells expressing hOAT1 after 120 hrs by Cell-Titer Glo assay; type: ADME, cell-based, Cricetulus griseus; details: chinese hamster; outline: as §1
[4] = AUC (0 to 24 hrs) in dog at 3 mg/kg, po; type: ADME, organism-based, Canis lupus familiaris; set-up: time < 24 hr, dose 3 mg/kg, route oral; details: plasma
[5] = Percent of urinary material present as GS-9148 in dog urine at 3 mg/kg, po
[6] = Renal clearance in dog urine at 3 mg/kg, po; type: ADME, organism-based, Canis lupus familiaris; set-up: dose 3 mg/kg, route oral; details: read-out: CL_renal (converted)
Outline: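 Fasted dogs were given 3.0 mg/kg [14C]prodrug (10 μCi/kg) in 50 mM citrate pH 2.2 by oral gavage. Urine was collected on dry ice over 0–8 and 8–24 h and counted by scintillation. Parent nucleotide in pooled 0–24 h urine was measured by radio-HPLC on a C18 column with an ammonium formate/acetonitrile gradient. Renal clearance = 24-h urinary amount / 24-h plasma exposure / body weight; three dogs.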

CHO [7] = test: Cellular uptake in CHO cells expressing hOAT1 at 10 uM by liquid scintillation counting relative to control; type: ADME, cell-based, Cricetulus griseus; details: chinese hamster
Outline: (§2)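 Radiolabeled nucleotide at 10 μM was incubated at 37°C in Waymouth buffer pH 7.2 with transporter-expressing cells (CHO-hOAT1 or BHK-hOAT3) and matching empty-vector control cells, with or without 500 μM probenecid. Uptake was sampled at several time points, with longer times for hOAT3. Washed cells were lysed in Triton X-100 and counted by scintillation. Two independent experiments in duplicate, mean ± SD; two-tailed paired t test.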

CHO [8] = test: Cellular uptake in CHO cells expressing hOAT1 at 10 uM by liquid scintillation counting in presence of 500 uM of probenecid relative to control; type: ADME, cell-based, Cricetulus griseus; details: chinese hamster; outline: as §2
[9] = Cellular uptake in human HEK293T cells expressing MRP4 efflux transporter at 5 uM by liquid scintillation counting relative to control; details: hek-293t
[10] = Cellular uptake in human HEK293T cells expressing MRP4 efflux transporter at 5 uM by liquid scintillation counting in presence of 30 uM efflux inhibitor MK-571 relative to control; details: hek-293t
[11] = Cellular uptake in BHK21 cells expressing hOAT3 at 10 uM by liquid scintillation counting in presence of 500 uM of probenecid relative to control; type: ADME, cell-based, Mesocricetus auratus; details: hamster, bhk-21, 10 µM; outline: as §2
[12] = Drug level in dog kidney at 3 mg/kg, po after 24 hrs by liquid scintillation counting; type: ADME, organism-based, Canis lupus familiaris; set-up: dose 3 mg/kg, route oral; details: in vivo
Outline: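 Three fasted dogs were given 3.0 mg/kg [14C]prodrug (10 μCi/kg) orally in 50 mM citrate pH 2.2. Kidneys were excised at 24 h, rinsed, blotted and weighed, then combusted and counted by scintillation. Values are μg equivalents per gram tissue, mean ± SD of three dogs.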

[13] = Cellular uptake in human HEK293T cells expressing MRP4 efflux transporter assessed as accumulation of GS-9148 metabolite at 5 uM by liquid scintillation counting relative to control; type: ADME, cell-based; details: hek-293t
[14] = Cellular uptake in BHK21 cells expressing hOAT3 at 10 uM by liquid scintillation counting relative to control; type: ADME, cell-based, Mesocricetus auratus; details: hamster, bhk-21, 10 µM; outline: as §2
OAT1 (SLC22A6) = molecular target: T2, OAT1 (SLC22A6) (Homo sapiens, UniProt Q4U2R8); test: (§3) Activity of human OAT1 transfected in CHO cells; type: cell-based
T2 sequence (Q4U2R8 whole entry): T1 sequence (Q4U2R8 whole entry)
Outline: (§4)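 CHO cells stably transfected with human OAT1, with empty-vector CHO cells run in parallel, seeded 48 h ahead. Radiolabeled substrate was given at a range of concentrations for 20 min at 37°C in Waymouth buffer pH 7.2. Cells were washed in ice-cold PBS, lysed in Triton X-100 and counted by scintillation. Km and Vmax came from Michaelis-Menten fitting; two independent experiments in duplicate, mean ± SD.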

[15] = substrate: Nc1ncnc2c1ncn2[C@@H]1O[C@H](OCP(=O)(O)O)C=C1F; test: as §3; type: cell-based; outline: as §4
[16] = substrate: Nc1ncnc2c1ncn2CCOCP(=O)(O)O; test: (§5) Activity of human OAT3 transfected in BHK-21 cells; type: cell-based
Outline: (§6)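 BHK-21 cells stably transfected with human OAT3 (the clone with highest probenecid-sensitive uptake), with empty-vector BHK cells in parallel, seeded on fibronectin 24 h ahead. Radiolabeled substrate was given at a range of concentrations for 120 min at 37°C in Waymouth buffer pH 7.2. Lysates were counted by scintillation. Km and Vmax came from Michaelis-Menten fitting; two independent experiments in duplicate.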

[17] = substrate: C[C@H](Cn1cnc2c(N)ncnc21)OCP(=O)(O)O; test: as §5; type: cell-based; outline: as §6
[18] = substrate: Nc1ncnc2c1ncn2[C@@H]1O[C@H](OCP(=O)(O)O)C=C1F; test: as §5; type: cell-based; outline: as §6

## Nc1ncnc2c1ncn2CCOCP(=O)(O)O [ADEFOVIR]
[1]
  Drug uptake: Active
[2]
  CC50 at 120 h: ≥ 2000 µM
[3]
  Vmax: 46 pmol/min

## Nc1ccn(C[C@@H](CO)OCP(=O)(O)O)c(=O)n1.O.O [CIDOFOVIR]
OAT1
  CC50 at 120 h: 3 µM
[2]
  CC50 at 120 h: 520 µM
[3]
  Vmax: 103 pmol/min

## Nc1ncnc2c1ncn2[C@@H]1O[C@H](OCP(=O)(O)O)C=C1F [GS-9148]
[4]
  AUC(0-t) at 24 h: 4.9 µM·h
OAT1
  CC50 at 120 h: 435 µM
[5]
  percent of urinary material as GS-9148: 84%
[6]
  CL renal: 0.47 L/h/kg
CHO [7]
  Drug uptake: Active
CHO [8]
  Drug uptake: Not Active
[9]
  Drug uptake: Not Active
[10]
  Drug uptake: Active
[11]
  Drug uptake: Not Active
[12]
  Drug uptake: 2.49 µg/g
[13]
  Drug uptake: Active
[14]
  Drug uptake: Active

## C[C@H](Cn1cnc2c(N)ncnc21)OCP(=O)(O)O [TENOFOVIR ANHYDROUS]
OAT1 (SLC22A6)
  Km: 33.8 µM
[3]
  Vmax: 110 pmol/min

B1: Solute carrier family 22 member 6 (Homo sapiens) (protein)
chain: T1 sequence (Q4U2R8 whole entry)
[15]
  Km: 259 µM
  Vmax: 7.8e-06 µmol/min

B2: Organic anion transporter 3 (Homo sapiens) (protein)
chain: MTFSEILDRVGSMGHFQFLHVAILGLPILNMANHNLLQIFTAATPVHHCRPPHNASTGPWVLPMGPNGKPERCLRFVHPPNASLPNDTQRAMEPCLDGWVYNSTKDSIVTEWDLVCNSNKLKEMAQSIFMAGILIGGLVLGDLSDRFGRRPILTCSYLLLAASGSGAAFSPTFPIYMVFRFLCGFGISGITLSTVILNVEWVPTRMRAIMSTALGYCYTFGQFILPGLAYAIPQWRWLQLTVSIPFFVFFLSSWWTPESIRWLVLSGKSSKALKILRRVAVFNGKKEEGERLSLEELKLNLQKEISLAKAKYTASDLFRIPMLRRMTFCLSLAWFATGFAYYSLAMGVEEFGVNLYILQIIFGGVDVPAKFITILSLSYLGRHTTQAAALLLAGGAILALTFVPLDLQTVRTVLAVFGKGCLSSSFSCLFLYTSELYPTVIRQTGMGVSNLWTRVGSMVSPLVKITGEVQPFIPNIIYGITALLGGSAALFLPETLNQPLPETIEDLENWSLRAKKPKQEPEVEKASQRIPLQPHGPGLGSS
[16]
  Km: 1220 µM
  Vmax: 0.000131 µmol/min
[17]
  Km: 770 µM
  Vmax: 2.87e-05 µmol/min
[18]
  Km: 1220 µM
  Vmax: 1.95e-05 µmol/min
